Data published in ChEMBL document CHEMBL1135466, “Potent antimalarial febrifugine analogues against the plasmodium malaria parasite” (J Med Chem, 2002).

Experiments:
[1] = In vitro antimalarial activity against the Plasmodium falciparum FCR3; assay type: functional
[2] = test system: FM3A; assay: Selectivity ratio of cytotoxicity against FM3A cells to antimalarial activity against Plasmodium falciparum FCR3; assay type: functional, Mus musculus
[3] = test system: FM3A; assay: In vitro cytotoxicity against mouse mammary FM3A cells; assay type: cell-based
[4] = test system: Plasmodium berghei; assay: (§1) In vivo antimalarial activity against Plasmodium berghei infected mice (Mus musculus); assay type: functional
How it was run: (§2)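 Infected mice were dosed, and activity is reported as the doses giving 50% and 90% effect (ED50 and ED90), in µmol/kg.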

[5] = test system: Plasmodium berghei; assay: as §1; assay type: functional; how it was run: as §2; remark: listed apart in the source

CC1(C)[C@@H](n2cnc3ccccc3c2=O)C(=O)C[C@@H]2[C@@H](O)CCCN21
EC50 [1]: 1.6 nM
Selectivity [2]: 238

CC(=O)O[C@H]1CCCN2[C@H]1C[C@@H](OC(C)=O)[C@@H](n1cnc3ccccc3c1=O)C2(C)C
EC50 [1]: 7000 nM
EC50 [3]: > 21000 nM
Selectivity [2]: >3

CC1(C)[C@@H](N2CNc3ccccc3C2=O)[C@@H](O)C[C@@H]2[C@@H](O)CCCN21
EC50 [1]: 420 nM
EC50 [3]: > 16000 nM
Selectivity [2]: >38

COC1=C[C@@H]2[C@@H](O)CCCN2C(C)(C)[C@H]1n1cnc2ccccc2c1=O
EC50 [1]: 1300 nM
EC50 [3]: > 66000 nM
Selectivity [2]: >51

O=c1c2ccccc2ncn1C[C@@H]1C[C@@H]2[C@H](O)CCCN2CO1
EC50 [1]: 840 nM
EC50 [3]: > 25000 nM
Selectivity [2]: >30

O=c1c2ccccc2ncn1C[C@@H]1C[C@@H]2[C@@H](O)CCCN2CO1
EC50 [3]: 3800 nM
ED50 [4]: > 180 µmol/kg
ED50 [5]: 82 µmol/kg
Selectivity [2]: 1027

CC1(C)[C@@H](n2cnc3ccccc3c2=O)C(=O)C[C@@H]2C(=O)CCCN21
EC50 [1]: 1.9 nM
EC50 [3]: 5900 nM
Selectivity [2]: >3105

CCN(CC)CCCC(C)Nc1ccnc2cc(Cl)ccc12 (centres undefined) [CHLOROQUINE]
EC50 [1]: 18 nM
ED50 [5]: 4.7 µmol/kg
ED90 [5]: 9.4 µM/kg

CC(=O)O[C@H]1CCCN2[C@@H]1CC(=O)[C@H](n1cnc3ccccc3c1=O)C2(C)C
EC50 [1]: 3.6 nM
EC50 [3]: 1300 nM
Selectivity [2]: 361

O=C(CC1NCCC[C@@H]1O)Cn1cnccc1=O (some centres undefined)
EC50 [3]: > 19000 nM
Selectivity [2]: >32

O=C(C[C@@H]1NCCC[C@H]1O)Cn1cnc2ccccc2c1=O [FEBRIFUGINE]
EC50 [1]: 700 nM
ED50 [5]: 1 µmol/kg
ED90 [5]: 5 µM/kg
Selectivity [2]: 243

CC1(C)[C@@H](n2cnc3ccccc3c2=O)C(=O)C[C@@H]2[C@@H](O)CCC[N+]21[O-] (some centres undefined)
EC50 [1]: 100 nM
EC50 [3]: > 29000 nM
Selectivity [2]: >290

C[C@@H]1CC[C@H]2[C@@H](C)C(=O)O[C@@H]3O[C@@]4(C)CC[C@@H]1[C@]32OO4 [ARTEMISININ]
EC50 [1]: 10 nM
ED90 [5]: 46 µM/kg
Selectivity [2]: 1000

CC(=O)O[C@H]1CCCN2[C@H]1C[C@@H](O)[C@@H](n1cnc3ccccc3c1=O)C2(C)C
EC50 [1]: 400 nM
EC50 [3]: > 11000 nM
Selectivity [2]: >28

CNc1ccccc1C(=O)NC1[C@@H](O)C[C@@H]2[C@@H](O)CCCN2C1(C)C (some centres undefined)
EC50 [1]: 600 nM
EC50 [3]: > 17000 nM
Selectivity [2]: >28

O=c1ccncn1CC1(O)CC2NCCC[C@@H]2O1 (some centres undefined)
EC50 [1]: 40 nM
EC50 [3]: 7000 nM
Selectivity [2]: 175

CC(=O)O[C@H]1CCCN(C(C)=O)C1CC(=O)Cn1cnc2ccccc2c1=O (some centres undefined)
EC50 [1]: 910 nM
EC50 [3]: > 29000 nM
Selectivity [2]: >32

O=c1c2ccccc2ccn1CC1(O)CC2NCCC[C@@H]2O1 (some centres undefined)
EC50 [1]: 2100 nM
EC50 [3]: > 6300 nM
Selectivity [2]: >3

CCOC(=O)N1CCC[C@H](O)C1CC(=O)Cn1cnc2ccccc2c1=O (some centres undefined)
EC50 [1]: 4800 nM
EC50 [3]: > 17000 nM
Selectivity [2]: >3.5

CC1(C)[C@@H](n2cnc3ccccc3c2=O)[C@@H](O)C[C@@H]2[C@@H](O)CCCN21
EC50 [1]: 400 nM
EC50 [3]: 2800 nM
Selectivity [2]: 70

CC1(C)[C@@H](n2cnc3ccccc3c2=O)[C@H](O)C[C@@H]2[C@@H](O)CCCN21
EC50 [1]: 300 nM
EC50 [3]: 85000 nM
Selectivity [2]: 283

CC1(C)[C@H](n2cnc3ccccc3c2=O)C(=O)C[C@H]2[C@@H](O)CCCN21
EC50 [1]: 2.8 nM
Selectivity [2]: 857

CC(=O)O[C@H]1CCCN2[C@H]1CC(=O)[C@@H](n1cnc3ccccc3c1=O)C2(C)C
EC50 [1]: 19 nM
EC50 [3]: 7000 nM
Selectivity [2]: 368

O=c1c2ccccc2ncn1CC1(O)C[C@@H]2NCCC[C@@H]2O1 (some centres undefined) [ISOFEBRIFUGINE]
EC50 [1]: 3.4 nM
ED50 [5]: 211 µmol/kg
ED90 [5]: >267 µM/kg
Selectivity [2]: 53

O=C(CC1NCCC[C@@H]1O)Cn1ccc2ccccc2c1=O (some centres undefined)
EC50 [1]: 500 nM
EC50 [3]: > 16000 nM
Selectivity [2]: >32

COCO[C@H]1CCCN2CO[C@H](Cn3cnc4ccccc4c3=O)C[C@H]12
EC50 [1]: 8.6 nM
EC50 [3]: 2500 nM
Selectivity [2]: 291

O=C(CC1NCCCC1=O)Cn1cnc2ccccc2c1=O (centres undefined)
EC50 [1]: 20 nM
EC50 [3]: 10000 nM
ED50 [5]: 1.3 µmol/kg
ED90 [5]: 6.2 µM/kg
Selectivity [2]: 500

CC1(C)[C@H](n2cnc3ccccc3c2=O)[C@@H](O)C[C@H]2[C@@H](O)CCCN21
EC50 [1]: 3400 nM
EC50 [3]: > 100000 nM
Selectivity [2]: >28

CC1(C)[C@@H](n2cnc3ccccc3c2=O)CC[C@@H]2[C@@H](O)CCCN21
EC50 [1]: 830 nM
EC50 [3]: > 22000 nM
Selectivity [2]: >27

CC1(C)[C@H](n2cnc3ccccc3c2=O)[C@H](O)C[C@H]2[C@@H](O)CCCN21
EC50 [1]: 800 nM
EC50 [3]: > 24000 nM
Selectivity [2]: >30

O=c1c2ccccc2ncn1C[C@@H](O)CC1NCCC[C@@H]1O (some centres undefined)
EC50 [1]: 20 nM
ED50 [5]: 2.9 µmol/kg
ED90 [5]: 22 µM/kg
Selectivity [2]: 750

CC1(C)[C@@H](n2cnc3ccccc3c2=O)C=C[C@@H]2[C@@H](O)CCCN21
EC50 [1]: 4800 nM
EC50 [3]: > 32000 nM
Selectivity [2]: >7
